ChEMBL document CHEMBL1154599 (J Med Chem, 2009)
Activity calls are given as the source filed them. The rule behind the calls is not given here.

Assays:
[1] = Aqueous solubility at pH 7.4 by turbidimetric method; type: physicochemical; details: aqueous solution
Procedure, shortened: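 DMSO stock of compound added in 2 μL portions, about 10 additions, to 50 mM Tris-HCl pH 7.4 or 50 mM acetate pH 3.0 at room temperature, final DMSO below 5%. Precipitation read as light-scattering absorbance rise at 600-820 nm. Solubility limit taken from a bilinear fit of absorbance against DMSO volume. Three independent assays, mean ± SEM.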

[2] = biological target: T1, Cytochrome P450 1A2 (Homo sapiens, UniProt P05177); experiment: Inhibition of human recombinant CYP1A2; type: ADME
T1 sequence (P05177 whole entry): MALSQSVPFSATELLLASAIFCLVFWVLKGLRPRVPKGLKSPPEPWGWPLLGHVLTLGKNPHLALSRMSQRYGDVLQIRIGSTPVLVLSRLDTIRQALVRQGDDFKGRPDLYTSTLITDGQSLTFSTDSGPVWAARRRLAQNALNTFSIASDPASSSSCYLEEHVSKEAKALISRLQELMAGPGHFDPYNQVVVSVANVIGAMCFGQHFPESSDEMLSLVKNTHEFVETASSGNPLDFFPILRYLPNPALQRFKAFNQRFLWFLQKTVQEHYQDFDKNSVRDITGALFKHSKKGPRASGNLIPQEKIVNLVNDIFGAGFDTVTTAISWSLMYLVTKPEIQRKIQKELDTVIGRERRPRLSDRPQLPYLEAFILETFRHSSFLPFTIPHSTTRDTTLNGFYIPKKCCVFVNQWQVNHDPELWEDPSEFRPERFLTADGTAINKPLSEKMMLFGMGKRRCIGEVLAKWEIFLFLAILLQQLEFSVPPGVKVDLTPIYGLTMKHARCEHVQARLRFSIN
Procedure, shortened: (§1)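 Recombinant human CYP supersomes were incubated at 37 C in incubation/NADPH regenerating buffer with isoform-specific substrates that turn fluorescent on metabolism. The substrate was 3-cyano-7-ethoxycoumarin for CYP1A2 and 7-methoxy-4-trifluoromethylcoumarin for CYP2C9. Fluorescence was read at the appropriate excitation/emission wavelengths, with a literature inhibitor as positive control in each assay.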

[3] = biological target: Cytochrome P450 2C9 (Homo sapiens, UniProt P11712); experiment: Inhibition of human recombinant CYP2C9; type: ADME; procedure, shortened: as §1
[4] = system: Mus musculus; experiment: Ex vivo inhibition of MAO-B in C57Bl mouse brain at 3 mg/kg, po or 3 mg/kg, ip after 1 hr by radioenzymatic assay; type: functional, organism-based
Procedure, shortened: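 C57Bl mice (n = 6 per group) dosed orally or intraperitoneally at 3 mg/kg and killed 1 h later. Brains homogenized in 0.1 M phosphate pH 7.40. MAO-A ([14C]5-HT) and MAO-B ([14C]PEA) activities measured by radioenzymatic assay. Mean ± SEM, ANOVA with Dunnett's test.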

[5] = biological target: Cytochrome P450 2E1 (Homo sapiens, UniProt P05181); experiment: Inhibition of human recombinant CYP2E1; type: ADME
Procedure, shortened: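 Human recombinant CYP isoenzymes (supersomes) were incubated at 37 C with the test compound in incubation/NADPH-regenerating buffer plus a fluorogenic substrate. The substrate was 3-[2-(N,N-diethyl-N-methylammonium)ethyl]-7-methoxy-4-methylcoumarin for CYP2D6 and 7-methoxy-4-phenylcoumarin for CYP2E1. Fluorescent product was read at isoform-appropriate wavelengths, with a literature inhibitor as positive control. IC50 came from nonlinear regression of at least seven concentrations, each in duplicate.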

[6] = biological target: T2, Amine oxidase [flavin-containing] B (Rattus norvegicus, UniProt P19643); experiment: Inhibition of MAO-B from Wistar rat brain by radioenzymatic assay
T2 sequence (P19643 whole entry): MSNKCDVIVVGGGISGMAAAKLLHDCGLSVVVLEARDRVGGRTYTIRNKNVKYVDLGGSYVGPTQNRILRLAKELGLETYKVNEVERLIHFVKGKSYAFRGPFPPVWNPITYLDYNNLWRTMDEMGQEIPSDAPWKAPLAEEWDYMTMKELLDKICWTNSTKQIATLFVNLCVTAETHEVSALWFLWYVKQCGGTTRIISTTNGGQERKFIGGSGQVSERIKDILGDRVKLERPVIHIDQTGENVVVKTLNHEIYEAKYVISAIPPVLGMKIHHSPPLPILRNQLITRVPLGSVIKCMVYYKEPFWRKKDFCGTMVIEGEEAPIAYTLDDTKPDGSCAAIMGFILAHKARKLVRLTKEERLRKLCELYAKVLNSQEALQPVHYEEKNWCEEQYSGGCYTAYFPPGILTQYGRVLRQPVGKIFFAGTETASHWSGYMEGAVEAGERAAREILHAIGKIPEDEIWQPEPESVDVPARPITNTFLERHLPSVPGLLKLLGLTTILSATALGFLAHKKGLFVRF
Procedure, shortened: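 Crude mitochondrial fraction from male Wistar rat brain (150-175 g), 500 μg protein in 0.1 M phosphate pH 7.40. Preincubated 30 min at 37 °C with compound. Substrate then added: [14C]5-HT 5 μM for 30 min (MAO-A) or [14C]PEA 0.5 μM for 10 min (MAO-B), 37 °C. Stopped with acid, deaminated metabolites extracted into ether or toluene, counted by scintillation.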

Cytochrome P450 2E1, sequence (P05181 whole entry, canonical isoform): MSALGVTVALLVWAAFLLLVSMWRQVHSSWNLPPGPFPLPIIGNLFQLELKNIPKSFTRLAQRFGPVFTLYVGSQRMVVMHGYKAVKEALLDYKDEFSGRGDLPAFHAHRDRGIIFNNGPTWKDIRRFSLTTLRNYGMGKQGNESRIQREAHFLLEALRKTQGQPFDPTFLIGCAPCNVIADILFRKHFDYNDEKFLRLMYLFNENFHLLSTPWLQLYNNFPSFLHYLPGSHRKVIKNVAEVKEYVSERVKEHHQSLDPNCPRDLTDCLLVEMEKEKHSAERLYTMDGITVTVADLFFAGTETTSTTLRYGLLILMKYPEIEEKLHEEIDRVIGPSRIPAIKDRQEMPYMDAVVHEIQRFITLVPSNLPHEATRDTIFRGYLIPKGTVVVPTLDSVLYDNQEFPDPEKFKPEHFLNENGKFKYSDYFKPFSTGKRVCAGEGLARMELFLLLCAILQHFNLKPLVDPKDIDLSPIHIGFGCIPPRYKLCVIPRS
Cytochrome P450 2C9, sequence (P11712 whole entry): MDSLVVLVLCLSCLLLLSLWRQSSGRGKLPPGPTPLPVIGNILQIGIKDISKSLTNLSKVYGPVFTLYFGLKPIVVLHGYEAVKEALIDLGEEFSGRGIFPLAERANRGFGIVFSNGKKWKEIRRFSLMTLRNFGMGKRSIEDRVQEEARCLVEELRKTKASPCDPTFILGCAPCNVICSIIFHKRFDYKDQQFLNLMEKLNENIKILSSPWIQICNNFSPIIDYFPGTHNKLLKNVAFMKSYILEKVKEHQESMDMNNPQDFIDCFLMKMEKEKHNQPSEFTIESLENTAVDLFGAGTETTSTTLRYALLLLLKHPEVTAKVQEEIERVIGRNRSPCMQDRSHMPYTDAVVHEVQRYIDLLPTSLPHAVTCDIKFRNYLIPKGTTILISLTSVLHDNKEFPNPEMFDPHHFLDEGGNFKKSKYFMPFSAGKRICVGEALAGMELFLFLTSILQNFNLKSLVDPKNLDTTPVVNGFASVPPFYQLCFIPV

- solubility kinetic [1]: 52 µg/mL
- IC50 [2]: > 5 µM
- IC50 [3]: > 5 µM
- IC50 [5]: > 5 µM
- IC50 [6]: 0.013 µM
Compound: CNCc1cc(=O)oc2cc(OCc3cccc(Cl)c3)ccc12.CS(=O)(=O)O
- Activity [4]: Active
